{"source": "paper PMC3336105", "about": "(Journal of Medicinal Chemistry, 2008)", "key": {"PSMA": {"target": "PSMA (Homo sapiens, UniProt Q04609)", "sequence (Q04609 whole entry)": "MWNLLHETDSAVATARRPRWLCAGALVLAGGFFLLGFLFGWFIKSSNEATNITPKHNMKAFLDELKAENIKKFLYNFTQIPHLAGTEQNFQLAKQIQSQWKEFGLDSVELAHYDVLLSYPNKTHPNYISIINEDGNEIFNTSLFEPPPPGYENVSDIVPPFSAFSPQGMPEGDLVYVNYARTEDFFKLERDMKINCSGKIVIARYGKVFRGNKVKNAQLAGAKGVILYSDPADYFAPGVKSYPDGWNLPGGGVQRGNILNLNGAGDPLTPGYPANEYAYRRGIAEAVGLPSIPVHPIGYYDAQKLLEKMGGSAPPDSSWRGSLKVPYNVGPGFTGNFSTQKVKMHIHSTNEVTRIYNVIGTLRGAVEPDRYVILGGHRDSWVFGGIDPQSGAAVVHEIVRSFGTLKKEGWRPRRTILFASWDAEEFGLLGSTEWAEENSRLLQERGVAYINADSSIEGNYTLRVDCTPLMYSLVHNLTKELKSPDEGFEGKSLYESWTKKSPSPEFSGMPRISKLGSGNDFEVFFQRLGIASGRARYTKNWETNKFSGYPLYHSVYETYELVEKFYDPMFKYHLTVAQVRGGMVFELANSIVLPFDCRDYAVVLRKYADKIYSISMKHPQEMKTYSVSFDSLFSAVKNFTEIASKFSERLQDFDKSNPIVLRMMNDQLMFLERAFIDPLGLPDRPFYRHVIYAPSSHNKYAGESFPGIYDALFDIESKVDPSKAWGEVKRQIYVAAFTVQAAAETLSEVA", "assay": "NAALADase assay", "assay_type": "biochemical"}, "[1]": {"assay": "Electronic / fluorescence properties", "assay_type": "physicochemical", "in_short": "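Test compound (Re tricarbonyl complex) dissolved in ethylene glycol, measured under air or after argon purging. […] Lifetime was measured by a frequency-domain method with 370 nm LED excitation and 540–600 nm bandpass collection. Quantum yield was obtained by the optically dilute method against aerated aqueous [Ru(bpy)3]Cl2 (φ = 0.028, excitation 455 nm).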"}, "PSMA+ PC3 PIP cells": {"tested_on": "PSMA+ PC3 PIP cells", "assay": "In vitro fluorescence microscopy in PC3 PIP and PC3 flu cells", "assay_type": "cell-based, human", "settings": "excitation 494 nm, emission 628 nm", "in_short": "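PC3 PIP and PC3 flu cells (10000 per well) were attached overnight at 37 °C in 5% CO2. […] Wells were washed with warm medium for 30 s, mounted, dried 20 min, held overnight at 4 °C, then imaged.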"}, "[2]": {"settings": "LNCaP cell extracts, Cheng–Prusoff conversion"}}, "note": "Where two headings read alike, the source gives them in different places.", "data": [{"smiles": "O=C(O)CCC(NC(=O)NC(CCCCNC(=O)CCCCCCC(=O)NC(CCCCN(Cc1ccccn1)Cc1ccccn1)C(=O)O)C(=O)O)C(=O)O.[Br-].[C-]#[O+].[C-]#[O+].[C-]#[O+].[Re+]", "note": "(stereo not drawn) [ReL1, Tricarbonyl (2-[3-(5-{7-[5-(bis-pyridin-2-ylmethyl-amino)-1-carboxy-pentylcarbamoyl]-heptanoylamino}-1-carboxy-pentyl)-ureido]-pentanedioic acid) rhenium bromide]", "values": [{"measurement": "Ki", "setting": "PSMA; [2]", "result": 10.8, "unit": "nM"}]}, {"smiles": "O=C(O)CCC(NC(=O)NC(CCCCNC(=O)CCCCCCCN(Cc1ccccn1)Cc1ccccn1)C(=O)O)C(=O)O.[Br-].[C-]#[O+].[C-]#[O+].[C-]#[O+].[Re+]", "note": "(stereo not drawn) [ReL5, Tricarbonyl(2-(3-{5-[8-(bis-pyridin-2-ylmethyl-amino)-octanoylamino]-1-carboxy-pentyl}-ureido)-pentanedioic acid)rhenium bromide]", "values": [{"measurement": "Ki", "setting": "PSMA; [2]", "result": 0.91, "unit": "nM"}]}, {"smiles": "O=C(O)CCC(NC(=O)NC(CCCCNC(=O)CCCCCCCN(Cc1ccccn1)Cc1ccccn1)C(=O)O)C(=O)O", "note": "(centres unmarked) [Compound L5, 2-(3-{5-[8-(Bis-pyridin-2-ylmethyl-amino)-octanoylamino]-1-carboxy-pentyl}-ureido)-pentanedioic Acid]", "values": [{"measurement": "PSMA inhibitory activity (in words)", "setting": "PSMA", "result": "low nanomolar"}]}, {"smiles": "O=C(O)CCC(NC(=O)NC(CCCCNC(=O)CCCCCCC(=O)NC(CCCCN(Cc1ccc2ccccc2n1)Cc1ccc2ccccc2n1)C(=O)O)C(=O)O)C(=O)O.[Br-].[C-]#[O+].[C-]#[O+].[C-]#[O+].[Re+]", "note": "(stereo not drawn) [ReL2, Tricarbonyl(2-[3-(5-{7-[5-(bis-quinolin-2-ylmethyl-amino)-1-carboxy-pentylcarbamoyl]-heptanoylamino}-1-carboxy-pentyl)-ureido]-pentanedioic acid) rhenium bromide]", "values": [{"measurement": "extinction coefficient", "setting": "[1]; at 321 nm", "result": 17200, "unit": "M⁻¹"}, {"measurement": "absorbance maximum", "setting": "[1]; electronic spectrum", "result": 321, "unit": "nm"}, {"measurement": "fluorescence quantum yield", "setting": "[1]; ethylene glycol under argon", "result": 0.018}, {"measurement": "fluorescence emission", "setting": "[1]; excitation at 321 nm", "result": 550, "unit": "nm"}, {"measurement": "fluorescence lifetime", "setting": "[1]; λem = 550 nm, ethylene glycol under argon", "result": 11.8, "unit": "μs"}, {"measurement": "Ki", "setting": "PSMA; [2]", "result": 0.5, "unit": "nM"}, {"measurement": "PSMA inhibitory activity, fold higher than ReL1", "setting": "PSMA; relative to ReL1", "result": 20, "unit": "fold"}, {"measurement": "fluorescent signal in live cells (internalization)", "setting": "PSMA+ PC3 PIP cells", "result": "weak but observable fluorescent signal"}]}, {"smiles": "O=C(O)CCC(NC(=O)NC(CCCCNC(=O)CCCCCCC(=O)NC(CCCCN(Cc1ccc2ccccc2n1)Cc1ccc2ccccc2n1)C(=O)O)C(=O)O)C(=O)O", "note": "(centres unmarked) [Compound L2, 2-[3-(5-{7-[5-(Bis-quinolin-2-ylmethyl-amino)-1-carboxy-pentylcarbamoyl]-heptanoylamino}-1-carboxy-pentyl)-ureido]-pentanedioic acid]", "values": [{"measurement": "Ki", "setting": "PSMA; [2]", "result": 0.17, "unit": "nM"}]}, {"smiles": "O=C(O)CCC(NC(=O)NC(CCCCNC(=O)CCCCCCC(=O)NC(CCCCN(Cc1ccccn1)Cc1ccccn1)C(=O)O)C(=O)O)C(=O)O", "note": "(centres unmarked) [Compound L1, 2-[3-(5-{7-[5-(Bis-pyridin-2-ylmethyl-amino)-1-carboxy-pentylcarbamoyl]-heptanoylamino}-1-carboxy-pentyl)-ureido]-pentanedioic Acid]", "values": [{"measurement": "Ki", "setting": "PSMA", "result": 15.2, "unit": "nM"}]}, {"smiles": "O=C(O)CCC(NC(=O)NC(CCCCNC(=O)CCCCCCC(=O)NCCCCC(C(=O)O)N(Cc1ccccn1)Cc1ccccn1)C(=O)O)C(=O)O.[Br-].[C-]#[O+].[C-]#[O+].[C-]#[O+].[Re+]", "note": "(stereo not drawn) [ReL3, Tricarbonyl(2-[3-(5-{7-[5-(bis-pyridin-2-ylmethyl-amino)-5-carboxy-pentylcarbamoyl]-heptanoylamino}-1-carboxy-pentyl)-ureido]-pentanedioic acid)rehenium bromide]", "values": [{"measurement": "Ki", "setting": "PSMA; [2]", "result": 10.3, "unit": "nM"}]}, {"smiles": "O=C(O)CCC(NC(=O)NC(CCCCN(Cc1ccccn1)Cc1ccccn1)C(=O)O)C(=O)O.[Br-].[C-]#[O+].[C-]#[O+].[C-]#[O+].[Re+]", "note": "(stereo not drawn) [ReL6, Tricarbonyl(2-{3-[5-(bis-pyridin-2-ylmethyl-amino)-1-carboxy-pentyl]-ureido}-pentanedioic acid)rhenium bromide]", "values": [{"measurement": "PSMA inhibitory activity (in words)", "setting": "PSMA", "result": "very low PSMA inhibitory activity, the lowest in the entire series"}, {"measurement": "Ki", "setting": "PSMA; [2]", "result": 200, "unit": "nM"}]}, {"smiles": "O=C(O)CCC(NC(=O)NC(CCCCNC(=O)CCCCCCC(=O)NCCCCCCN(Cc1ccccn1)Cc1ccccn1)C(=O)O)C(=O)O.[Br-].[C-]#[O+].[C-]#[O+].[C-]#[O+].[Re+]", "note": "(stereo not drawn) [ReL7, Tricarbonyl(2-[3-(5-{7-[6-(Bis-pyridin-2-ylmethyl-amino)-hexylcarbamoyl]-heptanoylamino}-1-carboxy-pentyl)-ureido]-pentanedioic acid)rhenium bromide]", "values": [{"measurement": "Ki", "setting": "PSMA; [2]", "result": 2.06, "unit": "nM"}]}]}
